Experimental data: ChEMBL document CHEMBL5230167, “Discovery of N-sulfonylated aminosalicylic acids as dual MCL-1/BCL-xL inhibitors” (RSC Med Chem, 2023)

Experiments:
Homo sapiens [1] = organism: Homo sapiens; assay: Selectivity index, ratio of Ki for inhibition of FITC-labelled BAK BH3 peptide to 6His-MBP tagged recombinant human MCL-1 (172 to 327 residues) expressed in Escherichia coli assessed as inhibition constant to Ki for binding affinity to BCL-xL (unknown origin) assessed as inhibition constant
Bcl-2-like protein 1 = Bcl-2-like protein 1 (Homo sapiens, UniProt Q07817); assay: Binding affinity to BCL-xL (unknown origin) assessed as inhibition constant
Homo sapiens [2] = organism: Homo sapiens; assay: Selectivity index, ratio of Ki for inhibition of FITC-labelled BAK BH3 peptide to MCL-1 (172 to 327 residues) (unknown origin) assessed as inhibition constant to Ki for binding affinity to BCL-xL (unknown origin) assessed as inhibition constant
[3] = molecular target: T1, Induced myeloid leukemia cell differentiation protein Mcl-1 (Homo sapiens, UniProt Q07820); assay: Inhibition of FITC-labelled BAK BH3 peptide to 6His-MBP tagged recombinant human MCL-1 (172 to 327 residues) expressed in Escherichia coli assessed as inhibition constant by fluorescence polarization competition assay
Outline: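 Fluorescence polarization competition: compounds titrated into a mixture of MCL-1 (residues 172–327) and FITC-labelled BAK BH3 peptide. Displacement of the peptide was followed by the change in polarization, and Ki was derived from the competition titration.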

[4] = molecular target: T1, Induced myeloid leukemia cell differentiation protein Mcl-1; assay: Binding affinity to MCL-1 (unknown origin) assessed as inhibition constant

Bcl-2-like protein 1, sequence (Q07817 whole entry, the tested form may be a part): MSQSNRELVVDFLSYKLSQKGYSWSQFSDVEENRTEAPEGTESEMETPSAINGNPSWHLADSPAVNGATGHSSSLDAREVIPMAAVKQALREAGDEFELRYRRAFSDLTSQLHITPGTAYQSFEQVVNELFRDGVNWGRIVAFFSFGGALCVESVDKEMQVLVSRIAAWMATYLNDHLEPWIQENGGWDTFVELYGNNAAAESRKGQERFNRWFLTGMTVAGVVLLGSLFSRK
T1 sequence (Q07820 whole entry, the tested form may be a part): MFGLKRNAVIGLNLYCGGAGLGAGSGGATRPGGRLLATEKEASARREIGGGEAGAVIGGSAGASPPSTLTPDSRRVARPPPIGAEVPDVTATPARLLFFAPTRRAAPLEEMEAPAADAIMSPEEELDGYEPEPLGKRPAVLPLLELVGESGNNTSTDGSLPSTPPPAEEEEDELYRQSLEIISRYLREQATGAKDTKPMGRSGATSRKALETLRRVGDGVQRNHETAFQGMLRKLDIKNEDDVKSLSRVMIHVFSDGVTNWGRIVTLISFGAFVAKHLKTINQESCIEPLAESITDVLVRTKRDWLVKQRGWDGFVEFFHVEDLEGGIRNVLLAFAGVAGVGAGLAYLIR

Structure (SMILES)	Ratio Ki (Homo sapiens [1])	Ki (Bcl-2-like protein 1)	also measured
CC(C)CN(c1ccc(O)c(C(=O)O)c1)S(=O)(=O)c1ccc(-c2ccccc2)cc1	1.59		
CC(C)CN(c1ccc(C(=O)O)c(O)c1)S(=O)(=O)c1ccc(Oc2ccccc2)cc1	3.12		
Cc1cc(Oc2ccc(S(=O)(=O)N3CC(C(=O)O)Cc4ccccc43)cc2)cc(C)c1Cl (racemic)		5010 nM	Ratio Ki (Homo sapiens [2]): 42
CC(C)CN(c1ccc(C(=O)O)c(O)c1)S(=O)(=O)c1ccc(-c2ccccc2)cc1	2.63		
Cc1cc(Oc2ccc(S(=O)(=O)N(CC(C)C)c3ccc(C(=O)O)c(O)c3)cc2)cc(C)c1Cl	2.09	1630 nM	Ki [3]: 778 nM
Cc1cc(Oc2ccc(S(=O)(=O)N(c3ccc(C(=O)O)c(O)c3)C3CCCC3)cc2)cc(C)c1Cl	1.08	1910 nM	Ki [3]: 1760 nM
Cc1cc(Oc2ccc(S(=O)(=O)N3CCCc4cc(C(=O)O)ccc43)cc2)cc(C)c1Cl		3560 nM	Ki [4]: 2730 nM
CC(C)CN(c1ccc(C(=O)O)c(O)c1)S(=O)(=O)c1ccccc1	0.8		
CC(C)CN(c1ccc(O)c(C(=O)O)c1)S(=O)(=O)c1ccccc1	1.06	49300 nM	
CC(C)CN(c1ccc(O)c(C(=O)O)c1)S(=O)(=O)c1ccc2ccccc2c1	5.94		
Cc1cc(Oc2ccc(S(=O)(=O)N(Cc3ccccc3)c3ccc(C(=O)O)c(O)c3)cc2)cc(C)c1Cl	2.65		
CC(C)CN(c1ccc(C(=O)O)c(O)c1)S(=O)(=O)c1ccc2ccccc2c1	3.12		
Cc1cc(Oc2ccc(S(=O)(=O)N(CC(C)C)c3ccc(O)c(C(=O)O)c3)cc2)cc(C)c1Cl	4.96		
